Test results: ChEMBL document CHEMBL1148788 (J Med Chem, 2007)
Where “and” joins values, the source holds several entries; their conditions need not be identical. Equal entries are not always repeated. Calls of active or inactive are those of the source. The rule behind the calls is not given here.

Legend:
tsA201 [1] = test: Displacement of [3H]methyllycaconitine from chimeric alpha-7nAChR Y93A mutant/5HT3A receptor in tsA201 cells; format: cell-based; conditions: Homo sapiens
Method in brief: (§1)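 tsA-201 cells transiently transfected with 4 µg WT or mutant α7/5-HT3A chimera and assayed 2 days later. Membranes washed twice at 50000g in 50 mM Tris-HCl pH 7.2. Incubated with 0.5 nM [3H]MLA and compound for 2.5 h at room temperature with shaking; nonspecific binding with 5 mM (S)-nicotine. PEI-soaked GF/C filtration, scintillation counting. Ki derived; duplicate, 3–7 experiments.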

[2] = Displacement of [3H]methyllycaconitine from chimeric alpha-7nAChR Y195F mutant/5HT3A receptor in tsA201 cells; format: cell-based, Homo sapiens; method in brief: as §1
[3] = biological target: T1, Neuronal acetylcholine receptor subunit alpha-7 (Homo sapiens, UniProt P36544); test: Displacement of [3H]methyllycaconitine from human alpha-7 in tsA201 cells coexpressed with 5HT3A receptor; format: cell-based
Target sequence in this assay (P36544 whole entry): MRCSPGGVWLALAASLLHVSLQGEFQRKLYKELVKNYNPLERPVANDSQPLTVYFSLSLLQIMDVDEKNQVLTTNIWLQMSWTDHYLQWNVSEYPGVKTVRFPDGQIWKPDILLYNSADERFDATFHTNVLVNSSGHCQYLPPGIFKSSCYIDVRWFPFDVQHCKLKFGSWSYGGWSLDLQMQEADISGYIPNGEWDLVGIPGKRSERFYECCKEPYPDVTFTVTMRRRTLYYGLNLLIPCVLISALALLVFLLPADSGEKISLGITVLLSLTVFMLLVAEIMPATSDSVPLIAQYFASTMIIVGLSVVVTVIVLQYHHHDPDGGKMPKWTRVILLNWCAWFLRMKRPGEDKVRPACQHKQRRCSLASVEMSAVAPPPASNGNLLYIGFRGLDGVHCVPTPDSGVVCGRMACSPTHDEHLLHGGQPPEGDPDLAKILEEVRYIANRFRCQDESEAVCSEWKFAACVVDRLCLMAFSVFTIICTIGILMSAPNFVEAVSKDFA

[4] = Antagonist activity at human alpha-7 nAChR Y188A mutant coexpressed with human Ric3 in tsA201 cells by FMP assay; format: functional, cell-based
[5] = Displacement of [3H]methyllycaconitine from chimeric alpha-7nAChR D197A mutant/5HT3A receptor in tsA201 cells; format: cell-based, Homo sapiens; method in brief: as §1
[6] = Antagonist activity at human alpha-7 nAChR Y195A mutant coexpressed with human Ric3 in tsA201 cells by FMP assay; format: functional, cell-based
[7] = Displacement of [3H]methyllycaconitine from chimeric alpha-7nAChR S150A mutant/5HT3A receptor in tsA201 cells; format: cell-based, Homo sapiens; method in brief: as §1
tsA201 [8] = test: Displacement of [3H]methyllycaconitine from chimeric alpha-7nAChR W149Y mutant/5HT3A receptor W149Y mutant in tsA201 cells; format: cell-based; conditions: Homo sapiens; method in brief: as §1
tsA201 [9] = test: Displacement of [3H]methyllycaconitine from chimeric alpha-7nAChR W149A mutant/5HT3A receptor in tsA201 cells; format: cell-based; conditions: Homo sapiens; method in brief: as §1
[10] = Displacement of [3H]methyllycaconitine from chimeric alpha-7nAChR S148A mutant /5HT3A receptor in tsA201 cells; format: cell-based, Homo sapiens; method in brief: as §1
[11] = Displacement of [3H]methyllycaconitine from chimeric alpha7nAChR K145A mutant/5HT3A receptor in tsA201 cells; format: cell-based, Homo sapiens; method in brief: as §1
[12] = Displacement of [3H]methyllycaconitine from chimeric alpha7nAChR Y195A mutant/5HT3A receptor in tsA201 cells; format: cell-based, Homo sapiens; method in brief: as §1
[13] = Displacement of [3H]methyllycaconitine from chimeric alpha7nAChR R79A mutant/5HT3A receptor R79A mutant in tsA201 cells; format: cell-based, Homo sapiens; method in brief: as §1
[14] = biological target: T1, Neuronal acetylcholine receptor subunit alpha-7
Target sequence in this assay (P36544 whole entry): as above

[15] = Antagonist activity at human alpha7 nAChR W149Y mutant co-expressed with human Ric3 in tsA201 cells by FMP assay; format: functional, cell-based
[16] = Displacement of [3H]methyllycaconitine from chimeric alpha7nAChR W55Y mutant/5HT3A receptor in tsA201 cells; format: cell-based, Homo sapiens; method in brief: as §1
[17] = Displacement of [3H]methyllycaconitine from chimeric alpha-7nAChR K145R mutant /5HT3A receptor in tsA201 cells; format: cell-based, Homo sapiens; method in brief: as §1
[18] = Displacement of [3H]methyllycaconitine from chimeric alpha-7nAChR Y168A mutant/5HT3A receptor in tsA201 cells; format: cell-based, Homo sapiens; method in brief: as §1
tsA201 [19] = test: Displacement of [3H]methyllycaconitine from chimeric alpha-7nAChR W55A/Y195A mutant /5HT3A receptor in tsA201 cells; format: cell-based; conditions: Homo sapiens; method in brief: as §1
[20] = Antagonist activity at human alpha7nAChR Y93A mutant co-expressed with human Ric3 in tsA201 cells by FMP assay; format: functional, cell-based
tsA201 [21] = test: Displacement of [3H]methyllycaconitine from chimeric alpha-7nAChR Y188A mutant/5-HT3A receptor in tsA201 cells; format: cell-based; conditions: Homo sapiens; method in brief: as §1
[22] = biological target: T1, Neuronal acetylcholine receptor subunit alpha-7; test: Displacement of [3H]methyllycaconitine from alpha7 nAChR in tsA201 cells co-expressed with Ric3; format: cell-based
Target sequence in this assay (P36544 whole entry): as above

[23] = biological target: T1, Neuronal acetylcholine receptor subunit alpha-7; test: Displacement of [3H]methyllycaconitine from chimeric alpha7nAChR/5HT3A in tsA201 cells; format: cell-based
Target sequence in this assay (P36544 23-502 limits assumed): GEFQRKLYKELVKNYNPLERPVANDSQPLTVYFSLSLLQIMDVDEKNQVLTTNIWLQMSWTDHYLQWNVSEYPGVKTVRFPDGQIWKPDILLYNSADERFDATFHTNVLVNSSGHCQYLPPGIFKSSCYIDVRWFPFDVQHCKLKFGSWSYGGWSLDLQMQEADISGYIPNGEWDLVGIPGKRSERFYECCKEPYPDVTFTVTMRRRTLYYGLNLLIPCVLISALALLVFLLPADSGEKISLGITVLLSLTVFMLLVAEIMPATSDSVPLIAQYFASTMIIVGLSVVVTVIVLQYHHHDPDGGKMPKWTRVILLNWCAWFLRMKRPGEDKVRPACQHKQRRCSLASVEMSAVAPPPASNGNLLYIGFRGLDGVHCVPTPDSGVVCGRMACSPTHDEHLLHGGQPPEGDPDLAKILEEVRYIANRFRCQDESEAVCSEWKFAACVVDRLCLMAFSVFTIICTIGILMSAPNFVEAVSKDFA

[24] = Displacement of [3H]methyllycaconitine from chimeric alpha-7nAChR W55A mutant /5HT3A receptor in tsA201 cells; format: cell-based, Homo sapiens; method in brief: as §1
[25] = Displacement of [3H]methyllycaconitine from chimeric alpha-7nAChR N107A mutant/5HT3A receptor in tsA201 cells; format: cell-based, Homo sapiens; method in brief: as §1
[26] = biological target: T1, Neuronal acetylcholine receptor subunit alpha-7; test: Antagonist activity at human alpha-7 nAChR in tsA201 cells coexpressed with Ric3 by FMP assay; format: functional, cell-based
Target sequence in this assay (P36544 whole entry): as the sequence (P36544 whole entry) above

[27] = biological target: T2, Neuronal acetylcholine receptor; alpha3/beta4 (Rattus norvegicus, UniProt P04757+P12392); test: Antagonist activity at rat alpha3beta4 nAChR expressed in HEK293 cells by FMP assay; format: functional, cell-based, Homo sapiens
T2 sequence (P04757 whole entry): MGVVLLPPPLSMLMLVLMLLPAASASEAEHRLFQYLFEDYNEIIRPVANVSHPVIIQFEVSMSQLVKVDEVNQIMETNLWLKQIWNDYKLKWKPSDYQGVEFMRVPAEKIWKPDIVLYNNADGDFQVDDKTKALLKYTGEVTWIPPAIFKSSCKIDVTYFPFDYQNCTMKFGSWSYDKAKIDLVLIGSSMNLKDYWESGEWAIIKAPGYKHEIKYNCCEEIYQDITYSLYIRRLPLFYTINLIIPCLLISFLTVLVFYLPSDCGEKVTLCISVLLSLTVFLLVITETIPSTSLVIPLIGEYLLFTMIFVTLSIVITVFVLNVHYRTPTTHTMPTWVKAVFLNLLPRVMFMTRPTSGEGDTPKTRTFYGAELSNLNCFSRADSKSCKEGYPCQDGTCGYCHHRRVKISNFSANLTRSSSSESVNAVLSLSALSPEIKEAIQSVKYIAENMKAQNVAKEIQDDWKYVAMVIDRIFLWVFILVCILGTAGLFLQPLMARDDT
T2 sequence (P12392 whole entry): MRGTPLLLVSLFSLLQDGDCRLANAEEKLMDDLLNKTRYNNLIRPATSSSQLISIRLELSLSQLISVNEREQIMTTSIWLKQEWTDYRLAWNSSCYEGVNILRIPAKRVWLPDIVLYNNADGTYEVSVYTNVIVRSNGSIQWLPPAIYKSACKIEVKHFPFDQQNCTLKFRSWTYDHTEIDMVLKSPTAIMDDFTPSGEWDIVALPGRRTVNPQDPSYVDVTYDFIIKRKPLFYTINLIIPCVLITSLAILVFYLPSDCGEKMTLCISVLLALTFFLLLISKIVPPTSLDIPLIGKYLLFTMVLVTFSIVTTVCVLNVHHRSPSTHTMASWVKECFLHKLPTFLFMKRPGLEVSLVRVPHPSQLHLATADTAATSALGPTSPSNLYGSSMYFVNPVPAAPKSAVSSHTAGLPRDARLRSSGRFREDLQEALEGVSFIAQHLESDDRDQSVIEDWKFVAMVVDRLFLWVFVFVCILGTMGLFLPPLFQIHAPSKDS

[28] = biological target: Neuronal acetylcholine receptor; alpha4/beta4 (Rattus norvegicus, UniProt P09483+P12392); test: Displacement of [3H]epibatidine from recombinant rat alpha-4-beta-4 nAChr in HEK293 cell line; format: cell-based
Chain of Neuronal acetylcholine receptor; alpha4/beta4 (P09483 whole entry): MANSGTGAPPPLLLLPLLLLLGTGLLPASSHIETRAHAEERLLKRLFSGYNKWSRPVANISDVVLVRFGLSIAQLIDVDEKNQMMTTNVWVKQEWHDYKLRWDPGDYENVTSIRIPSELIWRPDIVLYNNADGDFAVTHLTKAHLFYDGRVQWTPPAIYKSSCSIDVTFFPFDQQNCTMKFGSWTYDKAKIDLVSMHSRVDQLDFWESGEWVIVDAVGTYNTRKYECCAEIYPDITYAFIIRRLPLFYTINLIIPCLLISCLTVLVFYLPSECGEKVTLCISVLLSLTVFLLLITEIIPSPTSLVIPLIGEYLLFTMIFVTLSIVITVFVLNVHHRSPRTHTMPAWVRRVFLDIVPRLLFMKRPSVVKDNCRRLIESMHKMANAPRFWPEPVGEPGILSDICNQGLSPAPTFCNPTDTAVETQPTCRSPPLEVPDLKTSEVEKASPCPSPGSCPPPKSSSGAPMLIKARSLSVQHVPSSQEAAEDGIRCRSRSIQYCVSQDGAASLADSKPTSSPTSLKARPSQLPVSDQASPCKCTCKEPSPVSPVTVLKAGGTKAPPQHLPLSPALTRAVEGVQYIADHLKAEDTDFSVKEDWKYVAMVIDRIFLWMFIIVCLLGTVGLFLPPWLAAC
Chain of Neuronal acetylcholine receptor; alpha4/beta4 (P12392 whole entry): as the sequence (P12392 whole entry) above

[29] = biological target: T2, Neuronal acetylcholine receptor; alpha3/beta4; test: Displacement of [3H]epibatidine from recombinant rat alpha-3-beta-4 nAChr in HEK293 cell line; format: cell-based
cells = format: functional, cell-based; conditions: Homo sapiens, HEK293
[30] = biological target: Neuronal acetylcholine receptor; alpha4/beta2 (Rattus norvegicus, UniProt P09483+P12390); test: Displacement of [3H]epibatidine from rat recombinant alpha-4-beta-2 nAChR in HEK293 cell line; format: cell-based
Chain of Neuronal acetylcholine receptor; alpha4/beta2 (P09483 whole entry): as the sequence (P09483 whole entry) above
Chain of Neuronal acetylcholine receptor; alpha4/beta2 (P12390 whole entry): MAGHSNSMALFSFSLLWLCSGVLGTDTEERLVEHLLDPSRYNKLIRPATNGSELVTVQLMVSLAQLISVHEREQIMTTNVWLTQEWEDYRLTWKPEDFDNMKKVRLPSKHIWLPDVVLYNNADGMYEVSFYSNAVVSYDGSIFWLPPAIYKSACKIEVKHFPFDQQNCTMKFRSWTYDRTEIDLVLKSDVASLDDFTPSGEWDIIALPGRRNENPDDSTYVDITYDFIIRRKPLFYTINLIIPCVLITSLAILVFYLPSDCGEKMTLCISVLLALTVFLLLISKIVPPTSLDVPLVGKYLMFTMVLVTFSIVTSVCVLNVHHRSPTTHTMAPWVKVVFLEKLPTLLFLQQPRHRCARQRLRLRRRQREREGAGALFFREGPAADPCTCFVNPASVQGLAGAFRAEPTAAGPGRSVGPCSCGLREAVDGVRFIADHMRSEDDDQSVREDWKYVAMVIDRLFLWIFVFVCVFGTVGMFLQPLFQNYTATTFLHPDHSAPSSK

[31] = biological target: T3, Glycine receptor subunit alpha-1 (Homo sapiens, UniProt P23415); test: Antagonist activity at human glycine alpha-1 receptor in HEK293 cells by FMP assay; format: functional, cell-based
T3 sequence (P23415 whole entry): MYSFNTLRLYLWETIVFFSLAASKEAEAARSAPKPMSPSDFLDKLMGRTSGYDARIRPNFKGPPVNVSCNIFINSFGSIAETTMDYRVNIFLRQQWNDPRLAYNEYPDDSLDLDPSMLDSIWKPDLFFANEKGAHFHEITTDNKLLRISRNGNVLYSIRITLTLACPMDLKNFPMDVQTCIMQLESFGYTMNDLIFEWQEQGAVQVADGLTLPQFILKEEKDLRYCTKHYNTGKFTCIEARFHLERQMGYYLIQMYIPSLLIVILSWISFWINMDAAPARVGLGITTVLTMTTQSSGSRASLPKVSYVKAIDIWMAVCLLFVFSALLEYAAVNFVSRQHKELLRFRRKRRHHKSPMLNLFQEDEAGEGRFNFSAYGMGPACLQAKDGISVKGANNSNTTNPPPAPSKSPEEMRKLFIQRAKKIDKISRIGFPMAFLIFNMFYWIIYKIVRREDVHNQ

[32] = biological target: T4, 5-hydroxytryptamine receptor 3A (Homo sapiens, UniProt P46098); test: Antagonist activity at human 5HT3A receptor expressed in HEK293 cells by FMP assay; format: functional, cell-based
T4 sequence (P46098 whole entry): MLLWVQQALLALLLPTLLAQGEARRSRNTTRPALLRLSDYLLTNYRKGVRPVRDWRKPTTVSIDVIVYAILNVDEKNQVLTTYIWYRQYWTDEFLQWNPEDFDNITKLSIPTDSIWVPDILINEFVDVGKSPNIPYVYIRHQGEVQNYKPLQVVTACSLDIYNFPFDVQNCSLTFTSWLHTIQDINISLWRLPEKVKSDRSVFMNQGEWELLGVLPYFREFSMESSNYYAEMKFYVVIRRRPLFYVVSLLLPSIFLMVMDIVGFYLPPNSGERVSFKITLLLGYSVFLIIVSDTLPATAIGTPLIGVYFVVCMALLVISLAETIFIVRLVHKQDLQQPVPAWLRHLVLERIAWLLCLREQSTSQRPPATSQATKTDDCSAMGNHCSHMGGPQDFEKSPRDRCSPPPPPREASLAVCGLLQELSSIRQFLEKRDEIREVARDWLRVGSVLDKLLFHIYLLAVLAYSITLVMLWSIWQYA

[33] = biological target: T4, 5-hydroxytryptamine receptor 3A; test: Displacement of [3H]GR65630 from human 5HT3A receptor in HEK293 cells; format: cell-based

## CCN1C[C@]2(COC(=O)c3ccccc3N3C(=O)C[C@H](C)C3=O)CC[C@H](OC)[C@@]34[C@@H]5C[C@H]6[C@H](OC)[C@@H]5[C@](O)(C[C@@H]6OC)[C@](O)([C@@H](OC)[C@H]23)[C@@H]14 [METHYLLYCACONITINE]
tsA201 [1]
  Activity: inactive
[2]
  Ki: 0.0017 µM
  pKi: 8.78
[3]; read-out: Ki
  Ki: 0.0011 µM
[3]; read-out: pKi (converted)
  Ki: 0.001 µM
[4]; read-out: IC50
  IC50: 1.8 µM
[4]; read-out: pIC50 (converted)
  IC50: 1.82 µM
[5]
  Ki: 0.0055 µM
  pKi: 8.26
[6]; read-out: IC50
  IC50: 0.32 µM
[6]; read-out: pIC50 (converted)
  IC50: 0.324 µM
[7]
  Ki: 0.0035 µM
  pKi: 8.45
tsA201 [8]
  Activity: inactive
tsA201 [9]
  Activity: inactive
[10]
  Ki: 0.0025 µM
  pKi: 8.6
[11]
  Ki: 0.0039 µM
  pKi: 8.41
[12]
  Ki: 0.013 µM
  pKi: 7.89
[13]
  Ki: 0.0035 µM
  pKi: 8.45
[14]
  IC50: 0.0083 µM and 0.00832 µM
[15]; read-out: IC50
  IC50: 0.089 µM
[15]; read-out: pIC50 (converted)
  IC50: 10 µM
[16]
  Ki: 0.0045 µM
  pKi: 8.35
[17]
  Ki: 0.0043 µM
  pKi: 8.37
[18]
  Ki: 0.0019 µM
  pKi: 8.71
tsA201 [19]
  Activity: inactive
[20]; read-out: IC50
  IC50: 10 µM
[20]; read-out: pIC50 (converted)
  IC50: 31.6 µM
tsA201 [21]
  Activity: inactive
[22]; read-out: Ki
  Ki: 0.0061 µM
[22]; read-out: pKi (converted)
  Ki: 0.00631 µM
[23]
  Ki: 0.0016 µM
  pKi: 8.79
[24]
  Ki: 0.024 µM
  pKi: 7.62
[25]
  Ki: 0.0032 µM
  pKi: 8.42
[26]; read-out: IC50
  IC50: 0.0083 µM
[26]; read-out: pIC50 (converted)
  IC50: 0.00832 µM

## C[N+](C)(C)Cc1c2n(c3ccccc13)Cc1c(C[N+](C)(C)C)c3ccccc3n1C2.[I-].[I-]
tsA201 [1]
  Activity: inactive
[27]; hek293
  pIC50: < 4
[27]; read-out: IC50
  IC50: > 100 µM
[28]
  Ki: > 100 µM
[28]; hek293
  pKi: < 4
[2]
  Ki: 8.3 µM
  pKi: 5.08
[29]
  Ki: > 100 µM
[29]; hek293
  pKi: < 4
cells; read-out: IC50
  IC50: > 100 µM
cells; read-out: pIC50 (converted)
  IC50: > 100 µM
[30]
  Ki: > 100 µM
[30]; read-out: Ki
  Ki: > 100 µM
[3]; read-out: Ki
  Ki: 2.4 µM
[3]; read-out: pKi (converted)
  Ki: 2.51 µM
[5]
  Ki: 6.3 µM
  pKi: 5.2
[7]
  Ki: 6 µM
  pKi: 5.22
tsA201 [8]
  Activity: inactive
tsA201 [9]
  Activity: inactive
[10]
  Ki: 0.43 µM
  pKi: 6.37
[11]
  Ki: 7.2 µM
  pKi: 5.14
[12]
  Ki: 22 µM
  pKi: 4.66
[13]
  Ki: 7.6 µM
  pKi: 5.12
[31]
  IC50: > 100 µM
[31]; hek293
  pIC50: < 4
[16]
  Ki: 2.4 µM
  pKi: 5.61
[17]
  Ki: 5.2 µM
  pKi: 5.28
[18]
  Ki: 5.1 µM
  pKi: 5.29
tsA201 [19]
  Activity: inactive
tsA201 [21]
  Activity: inactive
[22]; read-out: Ki
  Ki: 1.3 µM
[22]; read-out: pKi (converted)
  Ki: 1.26 µM
[23]
  Ki: 4.42 µM
  pKi: 5.35
[32]; hek293
  pIC50: < 4
[32]; read-out: IC50
  IC50: > 100 µM
[24]
  Ki: 1.1 µM
  pKi: 5.94
[25]
  Ki: 15 µM
  pKi: 4.82
[26]; read-out: IC50
  IC50: 30 µM
[26]; read-out: pIC50 (converted)
  IC50: 100 µM
[33]
  Ki: > 100 µM
[33]; hek293
  pKi: < 4
